ChEMBL document CHEMBL1133186, “A new class of HIV-1 integrase inhibitors: the 3,3,3', 3'-tetramethyl-1,1'-spirobi(indan)-5,5',6,6'-tetrol family” (J Med Chem, 2000)
pIC50: −log10 of the molar value. Active and inactive are the calls of the source. The rule behind the calls is not given here.

How the values were obtained:
[1] = HeLa cell cytotoxicity by MTT cytotoxicity assay; assay type: cell-based; conditions: human, HeLa cells; read-out: LD50 (the source's name)
How it was run: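 HeLa cells in culture exposed to a range of compound concentrations; viability read by MTT assay.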

[2] = tested on: Human immunodeficiency virus 1; assay: In vitro integration activity provided by preintegration complexes isolated from HIV-infected cells; assay type: functional
How it was run: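 Preintegration complexes were made with biologically inactivated HIV-based vectors and isolated from infected cells. They integrate their endogenously synthesized viral cDNA into an added target DNA, read out by microtiter plate assay over a range of compound concentrations.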

[3] = target: T1, Topoiomerase 1B (Molluscum contagiosum virus subtype 1) (UniProt Q98254); assay: (§1) DNA cleavage and religation activity as inhibition of type 1B topoisomerase of molluscum contagiosum virus (MCV); assay type: functional
T1 sequence (whole entry): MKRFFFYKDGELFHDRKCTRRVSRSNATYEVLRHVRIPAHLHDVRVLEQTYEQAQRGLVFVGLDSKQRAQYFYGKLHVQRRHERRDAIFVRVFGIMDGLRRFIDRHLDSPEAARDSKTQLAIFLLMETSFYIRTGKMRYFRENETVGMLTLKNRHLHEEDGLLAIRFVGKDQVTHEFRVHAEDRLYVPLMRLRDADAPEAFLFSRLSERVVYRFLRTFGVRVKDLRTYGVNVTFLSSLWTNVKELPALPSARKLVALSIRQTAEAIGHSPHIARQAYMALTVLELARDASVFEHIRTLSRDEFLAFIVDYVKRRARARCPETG
How it was run: (§2)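 Type 1B topoisomerase of molluscum contagiosum virus tested as a counterscreen in a microtiter plate format that reads out DNA cleavage and religation.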

[4] = tested on: Molluscum contagiosum virus; assay: DNA relaxation activity tested by the inhibition of the Type 1B topoisomerase of molluscum contagiosum virus (MCV); assay type: functional
How it was run: (§3)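 Type 1B topoisomerase of molluscum contagiosum virus tested as a counterscreen. Supercoiled DNA relaxation was analysed on gels.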

[5] = tested on: Integrase (Human immunodeficiency virus 1); assay: Tested in vitro against strand -transfer (ST) activity in the presence of Mg2+ as the cationic cofactor
[6] = tested on: Integrase (Human immunodeficiency virus 1); assay: Inhibition of 3'-processing (TC) in the presence of Mn2+ in vitro
[7] = tested on: Integrase (Human immunodeficiency virus 1); assay: Inhibition of strand -transfer (ST) activity in the presence of Mn2+
[8] = tested on: Molluscum contagiosum virus; assay: DNA relaxation activity tested by the inhibition of the type 1B topoisomerase of molluscum contagiosum virus (MCV)at a concentration of 200 uM; NA is Not Active.; assay type: functional, organism-based; how it was run: as §3
[9] = tested on: Integrase (Human immunodeficiency virus 1); assay: Compound was tested in vitro against 3''-processing (TC) in the presence of Mn2+ at a concentration of 200 uM; NA is Not Active.
[10] = tested on: Integrase (Human immunodeficiency virus 1); assay: Compound was tested in vitro against strand -transfer (ST) activity in the presence of Mg2+ as the cationic cofactor at a concentration of 200 uM; NA is Not Active.
[11] = tested on: Molluscum contagiosum virus; assay: DNA cleavage and religation activity tested by the inhibition of the type 1B topoisomerase of molluscum contagiosum virus (MCV)at a concentration of 200 uM; NA is Not Active.; assay type: functional
How it was run: (§4)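 MCV type 1B topoisomerase counterscreen in microtiter plate format, reading DNA cleavage and religation; compounds tested up to 200 uM.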

[12] = tested on: Integrase (Human immunodeficiency virus 1); assay: Compound was tested in vitro against strand -transfer (ST) activity in the presence of Mn2+ at a concentration of 200 uM; NA is Not Active.
[13] = tested on: Molluscum contagiosum virus; assay: DNA relaxation activity tested by the inhibition of the type 1B topoisomerase of molluscum contagiosum virus (MCV) at a concentration of 200 uM; NA is Not Active.; assay type: functional
How it was run: (§5)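 MCV type 1B topoisomerase counterscreen reading DNA relaxation, with products analysed on gels.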

[14] = tested on: Molluscum contagiosum virus; assay: DNA cleavage and religation activity tested by the inhibition of the type 1B topoisomerase of molluscum contagiosum virus (MCV) at a concentration of 200 uM; NA is Not Active.; assay type: functional; how it was run: as §4
[15] = tested on: Integrase (Human immunodeficiency virus 1); assay: Compound was tested in vitro against 3'-processing (TC) in the presence of Mn2+ at a concentration of 200 uM; Na is Not Active.
[16] = target: T2, Topoiomerase 1B (Molluscum contagiosum virus subtype 1, UniProt Q98254); assay: as §1; assay type: functional; how it was run: as §2
T2 sequence (Q98254 whole entry): T1 sequence (whole entry)

[17] = tested on: Molluscum contagiosum virus; assay: DNA relaxation activity tested by the inhibition of the type 1B topoisomerase of molluscum contagiosum virus (MCV)at a concentration of 500 uM; NA is Not Active.; assay type: functional, organism-based; how it was run: as §5

Row | SMILES | CC50 [1] [µM] | pIC50 [2] | inhibition [3] | inhibition [4] | further results
1 | CC1(C)CC2(CC(C)(C)c3cc(O)c(O)cc32)c2cc(O)c(O)cc21 | 65 | < 4.10 | inactive | inactive | –
2 | CC1(C)CC2(CC(C)(C)c3ccc(O)c(N)c32)c2cc(O)c(N)cc21 (stereo not drawn) | 3 | < 4.10 | inactive | inactive | inhibition [5]: inactive; inhibition [6]: inactive; inhibition [7]: inactive
3 | CC1(C)CC2(CC(C)(C)c3cc(NC(N)=O)c(O)cc32)c2cc(O)c(NC(N)=O)cc21 | 53 | < 4.10 | – | – | NA [8]: inactive; NA [9]: inactive; NA [10]: inactive; NA [11]: inactive; NA [12]: inactive
4 | CC1(C)CC2(CC(C)(C)c3cc(Br)c(O)cc32)c2cc(O)c(Br)cc21 | 4 | < 4.10 | – | – | Inhibition of DNA relaxation [13]: inactive; Inhibition of DNA cleavage and religation [14]: inactive; NA [10]: inactive
5 | CC1(C)CC2(CC(C)(C)c3cc(N)c(O)cc32)c2cc(O)c(N)cc21 | 47 | < 4.10 | inactive | inactive | inhibition [6]: inactive; inhibition [7]: inactive
6 | Cc1cc2c(cc1O)C1(CC2(C)C)CC(C)(C)c2cc(C)c(O)cc21 | 10 | < 4.10 | – | – | Inhibition of DNA relaxation [13]: inactive; Inhibition of DNA cleavage and religation [14]: inactive; NA [10]: inactive; NA [12]: inactive; NA [15]: inactive
7 | CC1(C)CC2(CC(C)(C)c3cc(OS(=O)(=O)O)c(OS(=O)(=O)O)cc32)c2cc(OS(=O)(=O)O)c(OS(=O)(=O)O)cc21 | 134 | < 4.10 | inactive | – | pIC50 [4]: 3.91
8 | CC1(C)CC2(CC(C)(C)c3c(Br)c(OS(=O)(=O)O)c(OS(=O)(=O)O)c(Br)c32)c2c(Br)c(OS(=O)(=O)O)c(OS(=O)(=O)O)c(Br)c21 | 207 | < 4.10 | – | – | pIC50 [16]: 4.12
9 | CC1(C)CC2(CC(C)(C)c3ccc(O)cc32)c2cc(O)ccc21 | < 20 | < 4.10 | – | – | NA [11]: inactive; NA [17]: inactive
10 | CC1(C)CC2(CC(C)(C)c3cc(S(=O)(=O)O)c(O)cc32)c2cc(O)c(S(=O)(=O)O)cc21 | > 600 | < 4.10 | inactive | inactive | inhibition [6]: inactive; inhibition [7]: inactive
11 | CC1(C)CC2(CC(C)(C)c3cc([N+](=O)[O-])c(O)cc32)c2cc(O)c([N+](=O)[O-])cc21 | 198 | < 4.10 | inactive | inactive | inhibition [5]: inactive; inhibition [6]: inactive; inhibition [7]: inactive
12 | CC1(C)CC2(CC(C)(C)c3cc(C=O)c(O)cc32)c2cc(O)c(C=O)cc21 | 4 | < 4.10 | inactive | – | –
13 | CC1(C)CC2(CC(C)(C)c3ccc(OS(=O)(=O)O)cc32)c2cc(OS(=O)(=O)O)ccc21 | > 400 | < 4.10 | inactive | – | –
14 | CC1(C)CC2(CC(C)(C)c3cc([N+](=O)[O-])c(O)c([N+](=O)[O-])c32)c2cc(O)c([N+](=O)[O-])cc21 (stereo not drawn) | 41 | < 4.10 | inactive | – | pIC50 [4]: 3.70
15 | CC1(C)CC2(CC(C)(C)c3ccc(O)c(NC(N)=O)c32)c2cc(O)c(NC(N)=O)cc21 (stereo not drawn) | 60 | < 4.10 | – | – | Inhibition of DNA relaxation [13]: inactive; Inhibition of DNA cleavage and religation [14]: inactive
16 | CC1(C)CC2(CC(C)(C)c3c(Br)c(O)c(O)c(Br)c32)c2c(Br)c(O)c(O)c(Br)c21 | 18 | < 4.10 | – | inactive | pIC50 [16]: 4.30
17 | CC1(C)CC2(CC(C)(C)c3cc(I)c(O)cc32)c2cc(O)c(I)cc21 | < 20 | < 4.10 | – | – | Inhibition of DNA relaxation [13]: inactive; Inhibition of DNA cleavage and religation [14]: inactive; NA [10]: inactive
18 | CC1(C)CC2(CC(C)(C)c3cc(Br)c(OS(=O)(=O)O)cc32)c2cc(OS(=O)(=O)O)c(Br)cc21 | 50 | < 4.10 | inactive | – | inhibition [5]: inactive; inhibition [6]: inactive; inhibition [7]: inactive
19 | CC1(C)CC2(CC(C)(C)c3ccc(O)c([N+](=O)[O-])c32)c2cc(O)c([N+](=O)[O-])cc21 (stereo not drawn) | 41 | < 4.10 | inactive | inactive | –
